Laboratory results published in ChEMBL document CHEMBL2321839, “Novel limonene and citral based 2,5-disubstituted-1,3,4-oxadiazoles: a natural product coupled approach to semicarbazones for antiepileptic activity” (Bioorg Med Chem Lett, 2013).
Active and inactive are the calls of the source. The rule behind the calls is not given here.

Columns and labels:
Rattus norvegicus [1] = assay: Antiepileptic activity in ip dosed Wistar rat assessed as protection against scSTY-induced seizures after 4 hrs; assay type: functional; conditions: read-out: MED
Method in brief: (§1)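 Male Wistar rats (100–150 g), compounds given ip at 30, 100 and 300 mg/kg. Seizures induced by subcutaneous strychnine (scSTY). Activity read 0.5 and 4.0 h after dosing. Reported as the minimal dose active in at least half of the animals; a dash means no activity at 300 mg/kg.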

Mus musculus [2] = assay: Neurotoxicity against Swiss albino mouse by rotarod test at 300 mg/kg, ip after 0.5 hrs; assay type: toxicity, organism-based; parameters: dose 300 mg/kg, route intraperitoneal; conditions: in vivo
Method in brief: (§2)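 Acute neurotoxicity tested by rotorod in male Swiss albino mice (18–25 g) given 30, 100 or 300 mg/kg ip. Read at 0.5 and 4.0 h post-dose. Result is the minimal dose causing toxicity in half or more of the animals; a dash means none up to 300 mg/kg.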

Mus musculus [3] = assay: Antiepileptic activity in ip dosed Swiss albino mouse assessed as protection against maximal-electric shock-induced seizures after 4 hrs; assay type: functional; conditions: read-out: MED
Method in brief: (§3)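 Male Swiss albino mice (18–25 g), compounds given ip at 30, 100 and 300 mg/kg. Seizures induced by maximal electroshock (MES) or subcutaneous pentylenetetrazole (scPTZ). Protection scored at 0.5 and 4.0 h after dosing.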

Mus musculus [4] = assay: Antiepileptic activity in ip dosed Swiss albino mouse assessed as protection against scPTZ-induced seizures after 4 hrs; assay type: functional; conditions: read-out: MED; method in brief: as §3
Mus musculus [5] = assay: Antiepileptic activity in Swiss albino mouse assessed as protection against maximal-electric shock-induced seizures at 300 mg/kg, ip measured after 0.5 hrs; assay type: functional, organism-based; parameters: dose 300 mg/kg; method in brief: as §3
Mus musculus [6] = assay: Neurotoxicity against Swiss albino mouse by rotarod test at 300 mg/kg, ip after 4 hrs; assay type: toxicity, organism-based; parameters: dose 300 mg/kg, route intraperitoneal; conditions: in vivo; method in brief: as §2
Mus musculus [7] = assay: Antiepileptic activity in Swiss albino mouse assessed as protection against scPTZ-induced seizures at 300 mg/kg, ip measured after 0.5 hrs; assay type: functional, organism-based; parameters: dose 300 mg/kg; method in brief: as §3
Rattus norvegicus [8] = assay: Antiepileptic activity in Wistar rat assessed as protection against scSTY-induced seizures at 300 mg/kg, ip measured after 0.5 hrs; assay type: functional, organism-based; parameters: dose 300 mg/kg; method in brief: as §1
Mus musculus [9] = assay: Antiepileptic activity in Swiss albino mouse assessed as protection against maximal-electric shock-induced seizures at 300 mg/kg, ip measured after 4 hrs; assay type: functional, organism-based; parameters: dose 300 mg/kg; method in brief: as §3
Mus musculus [10] = assay: Antiepileptic activity in Swiss albino mouse assessed as protection against scPTZ-induced seizures at 300 mg/kg, ip measured after 4 hrs; assay type: functional, organism-based; parameters: dose 300 mg/kg; method in brief: as §3
Rattus norvegicus [11] = assay: Antiepileptic activity in Wistar rat assessed as protection against scSTY-induced seizures at 300 mg/kg, ip measured after 4 hrs; assay type: functional, organism-based; parameters: dose 300 mg/kg; method in brief: as §1
Mus musculus [12] = assay: Neurotoxicity against ip dosed Swiss albino mouse after 4 hrs by rotarod test; assay type: toxicity, organism-based; conditions: in vivo; method in brief: as §2
Rattus norvegicus [13] = assay: Neurotoxicity in Wistar rat at 30 mg/kg, po measured at 2 hrs by rotarod test; assay type: toxicity, organism-based; parameters: dose 30 mg/kg, route oral; conditions: in vivo
Method in brief: (§4)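 Neurotoxicity assessed in Wistar rats (100–150 g) after a 30 mg/kg oral dose, read at 0.25, 0.5, 1, 2 and 4 h.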

Rattus norvegicus [14] = assay: Neurotoxicity in Wistar rat at 30 mg/kg, po measured at 0.5 hrs by rotarod test; assay type: toxicity, organism-based; parameters: dose 30 mg/kg, route oral; conditions: in vivo; method in brief: as §4
Rattus norvegicus [15] = assay: Neurotoxicity in Wistar rat at 30 mg/kg, po measured at 4 hrs by rotarod test; assay type: toxicity, organism-based; parameters: dose 30 mg/kg, route oral; conditions: in vivo; method in brief: as §4
Rattus norvegicus [16] = assay: Antiepileptic activity in Wistar rat assessed as protection against maximal electric shock-induced seizures at 30 mg/kg, po measured at 4 hrs; assay type: functional
Method in brief: (§5)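 Single oral dose of 30 mg/kg in Wistar rats (100–150 g), tested by MES challenge at 0.25, 0.5, 1, 2 and 4 h.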

Rattus norvegicus [17] = assay: Antiepileptic activity in Wistar rat assessed as protection against maximal electric shock-induced seizures at 30 mg/kg, po measured at 0.5 hrs; assay type: functional; method in brief: as §5
Rattus norvegicus [18] = assay: Antiepileptic activity in Wistar rat assessed as protection against maximal electric shock-induced seizures at 30 mg/kg, po measured at 1 hr; assay type: functional; method in brief: as §5
Rattus norvegicus [19] = assay: Antiepileptic activity in Wistar rat assessed as protection against maximal electric shock-induced seizures at 30 mg/kg, po measured at 2 hrs; assay type: functional; method in brief: as §5
Rattus norvegicus [20] = assay: Antiepileptic activity in Wistar rat assessed as protection against maximal electric shock-induced seizures at 30 mg/kg, po measured at 0.25 hrs; assay type: functional; method in brief: as §5
Mus musculus [21] = assay: Neurotoxicity against ip dosed Swiss albino mouse after 0.5 hrs by rotarod test; assay type: toxicity, organism-based; conditions: in vivo; method in brief: as §2
Mus musculus [22] = assay: Antiepileptic activity in ip dosed Swiss albino mouse assessed as protection against maximal-electric shock-induced seizures after 0.5 hrs; assay type: functional; conditions: read-out: MED; method in brief: as §3
Rattus norvegicus [23] = assay: Neurotoxicity in Wistar rat at 30 mg/kg, po measured at 1 hr by rotarod test; assay type: toxicity, organism-based; parameters: dose 30 mg/kg, route oral; conditions: in vivo; method in brief: as §4
Rattus norvegicus [24] = assay: Neurotoxicity in Wistar rat at 30 mg/kg, po measured at 0.25 hrs by rotarod test; assay type: toxicity, organism-based; parameters: dose 30 mg/kg, route oral; conditions: in vivo; method in brief: as §4
Rattus norvegicus [25] = assay: Antiepileptic activity in Wistar rat assessed as GABA level in medulla oblangata per 100 mg at 100 mg/kg ip after 2 hrs (reference value: 31.86 +/- 4.65 ug); assay type: functional, Medulla oblongata; conditions: route intraperitoneal
Rattus norvegicus [26] = assay: Antiepileptic activity in Wistar rat assessed as GABA level in cerebellum per 100 mg at 100 mg/kg ip after 2 hrs (reference value: 23.48+/- 2.48 ug); assay type: functional; conditions: route intraperitoneal
Rattus norvegicus [27] = assay: Antiepileptic activity in Wistar rat assessed as GABA level in midbrain per 100 mg at 100 mg/kg ip after 2 hrs (reference value: 35.42 +/- 2.14 ug); assay type: functional; conditions: route intraperitoneal

Structure (SMILES)	minimal effective dose (Rattus norvegicus [1]) [mg/kg]	Activity (Mus musculus [2])	minimal effective dose (Mus musculus [3]) [mg/kg]	minimal effective dose (Mus musculus [4]) [mg/kg]	Activity (Mus musculus [5])	Activity (Mus musculus [6])	Activity (Mus musculus [7])	Activity (Rattus norvegicus [8])	Activity (Mus musculus [9])	Activity (Mus musculus [10])	Activity (Rattus norvegicus [11])	MTC (Mus musculus [12]) [mg/kg]	MTC (Mus musculus [21]) [mg/kg]	other results
C=C(C)[C@@H]1CC=C(C)/C(=N/NC(=O)Nc2nnc(-c3ccc(OC)cc3)o2)C1	300	Non-toxic	300	300	inactive	Non-toxic	inactive	inactive						
COc1ccc(-c2nnc(NC(=O)N/N=C/C/C(C)=C\CC=C(C)C)o2)cc1	300	Non-toxic			inactive	Non-toxic	inactive	inactive	inactive	inactive				
C=C(C)[C@@H]1CC=C(C)/C(=N/NC(=O)Nc2nnc(-c3ccccc3)o2)C1		Non-toxic	300		inactive		inactive	inactive		inactive	inactive	300		
CC(C)=CC/C=C(/C)C/C=N/NC(=O)Nc1nnc(-c2ccc(F)cc2)o1		Non-toxic	300	300	inactive		inactive	inactive			inactive			
O=C1NC(=O)C(c2ccccc2)(c2ccccc2)N1 [PHENYTOIN]	100		30				inactive	inactive		inactive		100	100	Activity (Rattus norvegicus [13]): Non-toxic; Activity (Rattus norvegicus [14]): Non-toxic; Activity (Rattus norvegicus [15]): Non-toxic; Activity (Rattus norvegicus [16]): 0%; Activity (Rattus norvegicus [17]): 50%; Activity (Rattus norvegicus [18]): 50%; Activity (Rattus norvegicus [19]): 75%; Activity (Rattus norvegicus [20]): 75%; minimal effective dose (Mus musculus [22]): 30 mg/kg; Activity (Rattus norvegicus [23]): Non-toxic; Activity (Rattus norvegicus [24]): Non-toxic
CC(C)=CC/C=C(/C)C/C=N/NC(=O)Nc1nnc(-c2cccc(O)c2)o1					inactive	Non-toxic	inactive	inactive	inactive	inactive	inactive		300	
C=C(C)[C@@H]1CC=C(C)/C(=N/NC(=O)Nc2nnc(-c3ccc(C)cc3)o2)C1			300		inactive	Non-toxic	inactive	inactive		inactive	inactive		300	
C=C(C)[C@@H]1CC=C(C)/C(=N/NC(=O)Nc2nnc(-c3cccc(O)c3)o2)C1				300	inactive	Non-toxic	inactive	inactive	inactive		inactive		300	
CC(C)=CC/C=C(/C)C/C=N/NC(=O)Nc1nnc(-c2ccccc2O)o1				300	inactive		inactive	inactive	inactive		inactive		300	
CC(C)=CC/C=C(/C)C/C=N/NC(=O)Nc1nnc(-c2ccc(Cl)cc2)o1		Non-toxic	300			Non-toxic	inactive	inactive		inactive	inactive			minimal effective dose (Mus musculus [22]): 100 mg/kg
CC(C)=CC/C=C(/C)C/C=N/NC(=O)Nc1nnc(-c2ccccc2)o1		Non-toxic			inactive		inactive	inactive	inactive	inactive	inactive	300		
CC(C)=CC/C=C(/C)C/C=N/NC(=O)Nc1nnc(-c2ccc(O)cc2)o1	300	Non-toxic	300	300	inactive	Non-toxic	inactive	inactive						Activity (Rattus norvegicus [25]): 34.42 µg; Activity (Rattus norvegicus [26]): 28.25 µg; Activity (Rattus norvegicus [27]): 52.82 µg
CC(C)=CC/C=C(/C)C/C=N/NC(=O)Nc1nnc(-c2ccc(C)cc2)o1		Non-toxic	300		inactive	Non-toxic	inactive	inactive		inactive	inactive	300		
C=C(C)[C@@H]1CC=C(C)/C(=N/NC(=O)Nc2nnc(-c3ccc(Cl)cc3)o2)C1	300	Non-toxic	300	300		Non-toxic	inactive	inactive						minimal effective dose (Mus musculus [22]): 100 mg/kg
C=C(C)[C@@H]1CC=C(C)/C(=N/NC(=O)Nc2nnc(-c3ccccc3O)o2)C1		Non-toxic	300		inactive		inactive	inactive		inactive	inactive	300		
